The values below come from PMC3911823 (The FEBS journal, 2011).

The target of one data set is T1, P450 2B4 wild type (Oryctolagus cuniculus, UniProt P00178).
T1 sequence (P00178 with tags, fused parts or gaps limits assumed): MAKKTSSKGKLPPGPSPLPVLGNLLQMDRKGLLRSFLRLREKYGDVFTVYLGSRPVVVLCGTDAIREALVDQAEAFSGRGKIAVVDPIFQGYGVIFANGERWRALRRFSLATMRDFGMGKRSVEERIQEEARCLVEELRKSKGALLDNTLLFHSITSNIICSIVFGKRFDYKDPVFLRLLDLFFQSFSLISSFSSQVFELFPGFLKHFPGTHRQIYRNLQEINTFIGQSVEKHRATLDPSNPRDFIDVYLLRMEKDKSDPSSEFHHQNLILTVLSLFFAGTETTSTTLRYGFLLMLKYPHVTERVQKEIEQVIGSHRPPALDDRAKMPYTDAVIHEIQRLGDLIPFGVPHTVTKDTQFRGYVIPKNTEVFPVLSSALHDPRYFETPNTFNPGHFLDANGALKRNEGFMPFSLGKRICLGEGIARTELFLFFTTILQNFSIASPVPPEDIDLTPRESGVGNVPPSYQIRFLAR
Put plainly: Inhibition of 7-EFC O-deethylation by imidazole inhibitors. It counts as biochemical, rabbit (Oryctolagus cuniculus).

The next data set has as its target T2, P450 2B4 H172Q (Oryctolagus cuniculus, UniProt P00178, H172Q).
T2 sequence (P00178 with tags, fused parts or gaps H172Q limits assumed): T1 sequence (P00178 with tags, fused parts or gaps limits assumed) with H153Q
The description is as above. The format is biochemical, rabbit (Oryctolagus cuniculus).

Data set [1] deals with T3, P450 2B4 L437A (Oryctolagus cuniculus, UniProt P00178, L437A).
T3 sequence (P00178 with tags, fused parts or gaps L437A limits assumed): T1 sequence (P00178 with tags, fused parts or gaps limits assumed) with L418A
In words: Spectral binding titration of imidazole ligands. The following applies: 2B4 L437A versus wild type. Also noted: species or system rabbit (Oryctolagus cuniculus). Put shortly: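 Protein was the His-tagged 2B4dH construct (single mutants or wild type), expressed in TOPP3 cells and Ni-NTA purified. Spectra 350–700 nm recorded after serial 5 μl additions of 100 μM 4-CPI or bifonazole. Ks came from a tight-binding equation fit, and the 4-CPI/bifonazole Ks ratio was calculated.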

Another data set addresses T4, P450 2B4 E474D (Oryctolagus cuniculus, UniProt P00178, E474D).
T4 sequence (P00178 with tags, fused parts or gaps E474D limits assumed): T1 sequence (P00178 with tags, fused parts or gaps limits assumed) with E455D
In words: Inhibition of 7-EFC O-deethylation by imidazole inhibitors. It counts as biochemical, rabbit (Oryctolagus cuniculus).

Data set [2] has as its target T3, P450 2B4 L437A. It counts as biochemical, rabbit (Oryctolagus cuniculus).
A further data set has as its target T5, P450 2B4 H172A (Oryctolagus cuniculus, UniProt P00178, H172A).
T5 sequence (P00178 with tags, fused parts or gaps H172A limits assumed): T1 sequence (P00178 with tags, fused parts or gaps limits assumed) with H153A
It counts as biochemical, rabbit (Oryctolagus cuniculus).

Substitutions are numbered along the chain they refer to. Entries after “also recorded” stand apart in the source; their conditions may differ.

As for `Clc1ccc(-c2c[nH]cn2)cc1` [4-CPI, 4-(4-chlorophenyl)imidazole], the IC50 is 40 nM against P450 2B4 wild type, 220 nM on P450 2B4 H172Q and 240 nM on P450 2B4 E474D. Also, the “Ratio 4-CPI IC50/Bifonazole IC50” value was found to be 0.04 on P450 2B4 wild type (2B4 WT, 50 μM 7-EFC as substrate); 0.29 on P450 2B4 H172Q (2B4 H172Q, 50 μM 7-EFC as substrate); 0.39 on P450 2B4 E474D (2B4 E474D, 50 μM 7-EFC as substrate). In addition, the “Ks (spectral dissociation constant) higher than wild type” value at P450 2B4 L437A [1] is recorded as ~ 50 times. The “change in the ratio of 4-CPI Ks to bifonazole Ks” value on P450 2B4 L437A [1] is on record as “greater than 9 fold”.
`O=c1ccc2nc3ccc(OCc4ccccc4)cc3oc-2c1` [7-BR, 7-benzyloxyresorufin]: on P450 2B4 L437A [2], the kcat is 0 s⁻¹, the kcat/S50 is listed as 0 and the “substrate turnover (activity)” value is reported as “did not turn over; also recorded: no activity”. At P450 2B4 H172A, the “decrease (change) in kcat versus wild type” value is ~ 19 fold, the kcat stood at 0.0067 ± 0.0017 s⁻¹ and the kcat/S50 was found to be 0.08. The molecule also came in with an S50 at P450 2B4 H172A (Hill equation) of 5.0 ± 0.8 µM.

By IC50 is commonly meant the concentration that gives 50% inhibition. A high value points to weaker potency in that assay. As usually defined, the kcat is the number of substrate molecules converted per active site and unit of time at saturation.
